Calls of active or inactive are those of the source. The rule behind the calls is not given here.
Columns and labels:
[1] = biological target: T1, Polyunsaturated fatty acid 5-lipoxygenase (Rattus norvegicus, UniProt P12527); experiment: Evaluated in vitro for its inhibitory activity against 5-lipoxygenase; N=Inactive, <50% inhibition at 10 uM concentration
T1 sequence (P12527 whole entry): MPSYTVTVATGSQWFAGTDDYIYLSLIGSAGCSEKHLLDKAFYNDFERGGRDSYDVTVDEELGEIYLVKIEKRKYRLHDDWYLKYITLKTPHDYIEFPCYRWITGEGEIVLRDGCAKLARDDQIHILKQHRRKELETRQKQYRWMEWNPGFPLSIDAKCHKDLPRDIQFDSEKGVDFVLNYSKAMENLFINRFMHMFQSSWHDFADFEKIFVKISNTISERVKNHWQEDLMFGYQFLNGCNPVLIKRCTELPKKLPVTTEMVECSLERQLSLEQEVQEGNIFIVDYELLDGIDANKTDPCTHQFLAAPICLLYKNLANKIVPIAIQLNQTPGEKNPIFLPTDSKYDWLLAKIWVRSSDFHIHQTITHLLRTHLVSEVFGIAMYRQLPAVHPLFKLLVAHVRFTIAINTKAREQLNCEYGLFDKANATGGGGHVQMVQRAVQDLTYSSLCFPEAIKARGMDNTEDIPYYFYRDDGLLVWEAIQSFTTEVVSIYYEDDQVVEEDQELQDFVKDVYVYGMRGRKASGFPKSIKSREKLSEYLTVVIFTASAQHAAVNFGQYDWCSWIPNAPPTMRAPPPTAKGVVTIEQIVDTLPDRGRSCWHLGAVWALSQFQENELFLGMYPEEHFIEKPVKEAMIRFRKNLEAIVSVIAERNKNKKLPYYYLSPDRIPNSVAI
In short: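 RBL-1 cells grown in MEM + 12% FBS, washed in PBS pH 7.4, resuspended at 2×10^6 cells/mL in PBS with 1.0 mM calcium. Preincubated 10 min at room temperature with compound in DMSO, then stimulated with A23187 (5 μM) 7 min at 37 °C; stopped on ice. Supernatant LTB4 by radioimmunoassay.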

Rattus norvegicus [2] = experiment: Evaluated for the antiinflammatory activity by measuring the percentage inhibition of edema in the carrageenan foot-pad edema test at the dose of 10 mg/kg; assay type: functional
In short: (§1)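 Male Wistar rats dosed orally (0.5% HPMC/0.2% Tween 80 or Labrafils, 10 mL/kg) 1 h before subplantar injection of 0.10 mL 1% carrageenan into right hind paw under light anesthesia. Paw volume by mercury plethysmography at challenge and 5 h later; percent inhibition ± SEM versus vehicle group. Doses 10.0 and 30.0 mg/kg po, 7-14 rats per dose.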

Rattus norvegicus [3] = experiment: Evaluated for the percent rats with ulcers at the dose of 200 mg/kg (number of animals used per group in the experiment are 10 ); assay type: functional
In short: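 Male outbred Wistar rats (100-250 g) fasted 24 h, given compound orally in 0.5% HPMC (2 mL/kg), then denied food and water 6 more h. Killed with CO2; stomachs opened along greater curvature and scored for ulcers. Percent of rats with ulcers per dose; up to 200 mg/kg po, 10 rats per dose.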

Rattus norvegicus [4] = species on record: Rattus norvegicus; experiment: Ratio of IC50 against 5-LO to that of CO enzyme.
In short: (§2)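 In ionophore-stimulated RBL-1 cells (2×10^6/mL, PBS with 1.0 mM Ca, 10 min compound preincubation at room temperature, 5 μM A23187 for 7 min at 37 °C), supernatant LTB₄ (5-LO) and PGF₂α (CO) were each quantified by RIA over 0.10–10.0 μM. IC50s came from linear regression, and the ratio is the 5-LO IC50 over the CO IC50.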

Rattus norvegicus [5] = experiment: Evaluated for the antiinflammatory activity by measuring the dose (po) which inhibited Mycobacterium induced foot-pad edema in rats; assay type: functional
Rattus norvegicus [6] = experiment: Evaluated for the antiinflammatory activity by measuring the percentage inhibition of edema in the carrageenan foot-pad edema test at the dose of 30 mg/kg; assay type: functional; in short: as §1
Cyclooxygenase = biological target: T2, Cyclooxygenase (Rattus norvegicus, UniProt P35355+Q63921); experiment: Evaluated in vitro for its inhibitory activity against Prostaglandin G/H synthase; assay type: protein assay
T2 sequence (P35355 whole entry): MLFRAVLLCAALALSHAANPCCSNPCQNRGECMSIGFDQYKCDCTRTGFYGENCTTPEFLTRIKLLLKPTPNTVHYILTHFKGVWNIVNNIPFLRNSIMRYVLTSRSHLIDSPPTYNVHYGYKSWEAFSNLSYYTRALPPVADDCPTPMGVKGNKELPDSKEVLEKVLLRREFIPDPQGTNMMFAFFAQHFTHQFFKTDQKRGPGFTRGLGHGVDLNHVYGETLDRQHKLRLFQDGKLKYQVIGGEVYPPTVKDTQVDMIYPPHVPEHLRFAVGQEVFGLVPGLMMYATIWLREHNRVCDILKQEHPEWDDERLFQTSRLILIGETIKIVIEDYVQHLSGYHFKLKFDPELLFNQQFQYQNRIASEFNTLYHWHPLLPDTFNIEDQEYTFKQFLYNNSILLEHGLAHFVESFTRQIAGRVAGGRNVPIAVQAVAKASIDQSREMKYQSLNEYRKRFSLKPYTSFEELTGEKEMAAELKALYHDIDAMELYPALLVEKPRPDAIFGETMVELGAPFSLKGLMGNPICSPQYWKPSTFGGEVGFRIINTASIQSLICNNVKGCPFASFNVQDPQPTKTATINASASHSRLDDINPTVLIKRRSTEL
T2 sequence (Q63921 whole entry): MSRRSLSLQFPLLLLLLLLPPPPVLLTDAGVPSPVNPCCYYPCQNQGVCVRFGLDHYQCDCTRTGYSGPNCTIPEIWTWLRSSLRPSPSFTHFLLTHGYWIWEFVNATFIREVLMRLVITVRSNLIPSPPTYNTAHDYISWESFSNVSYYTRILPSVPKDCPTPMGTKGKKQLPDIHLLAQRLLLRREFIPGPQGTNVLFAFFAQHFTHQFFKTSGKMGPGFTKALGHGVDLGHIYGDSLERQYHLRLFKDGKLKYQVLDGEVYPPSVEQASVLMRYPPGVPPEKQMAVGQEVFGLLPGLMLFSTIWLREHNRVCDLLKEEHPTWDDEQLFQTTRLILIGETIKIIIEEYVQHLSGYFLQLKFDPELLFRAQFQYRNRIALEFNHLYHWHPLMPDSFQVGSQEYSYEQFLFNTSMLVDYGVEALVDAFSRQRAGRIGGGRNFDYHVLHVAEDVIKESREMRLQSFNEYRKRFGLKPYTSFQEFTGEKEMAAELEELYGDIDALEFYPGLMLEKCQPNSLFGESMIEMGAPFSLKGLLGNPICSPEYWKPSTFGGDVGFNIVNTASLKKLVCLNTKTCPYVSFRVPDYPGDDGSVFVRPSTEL

[7] = biological target: T1, Polyunsaturated fatty acid 5-lipoxygenase; experiment: Evaluated in vitro for its inhibitory activity against 5-lipoxygenase
Rattus norvegicus [8] = experiment: Compound was evaluated for the antiinflammatory activity by measuring the dose (po) which inhibited Mycobacterium induced foot-pad edema in rats; N=Inactive, <30% inhibition at 10 mg/kg po; assay type: functional, organism-based; parameters: dose 10 mg/kg
[9] = biological target: T3, Polyunsaturated fatty acid 5-lipoxygenase (Rattus norvegicus) (UniProt P12527); conditions: at 10 µM
T3 sequence (whole entry): T1 sequence (P12527 whole entry)

Rattus norvegicus [10] = species on record: Rattus norvegicus; experiment: Ratio of IC50 against 5-LO and COX; in short: as §2
Rattus norvegicus [11] = experiment: Compound was evaluated for the antiinflammatory activity by taking the percentage inhibition of edema in the carrageenan foot-pad edema test at the dose of 10 mg/kg; assay type: functional; in short: as §1
[12] = biological target: T1, Polyunsaturated fatty acid 5-lipoxygenase; experiment: Inhibitory activity against 5-Lipoxygenase
In short: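 Rat basophilic leukemia RBL-1 cells were grown in suspension in MEM with 12% FBS, washed, and resuspended at 2×10^6 cells/mL in PBS pH 7.4 with 1.0 mM calcium. Compound in DMSO was preincubated 10 min at room temperature, then 5 μM A23187 was added for 7 min at 37 °C. LTB₄ in the supernatant was measured by RIA at 0.10–10.0 μM. IC50 was determined by linear regression.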

Rattus norvegicus [13] = experiment: Compound was evaluated for the antiinflammatory activity by taking the percentage inhibition of edema in the carrageenan foot-pad edema test at the dose of 30 mg/kg; assay type: functional; in short: as §1
Rattus norvegicus [14] = experiment: Compound was evaluated for the antiinflammatory activity by measuring the percentage inhibition of edema in the carrageenan foot-pad edema test at the dose of 30 mg/kg; N=Inactive, <25% inhibition; assay type: functional, organism-based; parameters: dose 30 mg/kg; in short: as §1
[15] = biological target: Cyclooxygenase (Rattus norvegicus) (UniProt P35355+Q63921); experiment: Inhibitory activity against Prostaglandin G/H synthase at 10 uM; assay type: protein assay
In short: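 Cyclooxygenase read-out in RBL-1 cells (2×10^6 cells/mL in PBS with 1.0 mM calcium): 10 min room-temperature preincubation with compound in DMSO, A23187 (5 μM) stimulation 7 min at 37 °C, ice stop. Supernatant PGF2α by radioimmunoassay; percent inhibition at a 10 μM screening concentration.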

For `CN(C)Cc1nc(-c2cc(C(C)(C)C)c(O)c(C(C)(C)C)c2)ns1.Cl`, the IC50 [1] was “Inactive”.
Work on `CC(C)(C)c1cc(-c2noc(N=C(N)N)n2)cc(C(C)(C)C)c1O.CS(=O)(=O)O` yielded an inhibition in vivo at 10 mg/kg (Rattus norvegicus [2]) of 51.2%, an Activity (Rattus norvegicus [3]) of 0% and a Ratio (Rattus norvegicus [4]) of 2.5. For the same molecule, the ID40 (Rattus norvegicus [5]) was 3.1 mg/kg, the inhibition in vivo at 30 mg/kg (Rattus norvegicus [6]) was 71% and the IC50 (Cyclooxygenase) was 0.67 µM. It also gave an IC50 [7] of 1.7 µM.
Molecule `CN(C)Cc1nc(-c2cc(C(C)(C)C)c(O)c(C(C)(C)C)c2)no1.Cl` has a Ratio (Rattus norvegicus [4]) of 10.5, an IC50 (Cyclooxygenase) of 0.73 µM and an IC50 [7] of 7.7 µM.
In the case of `CC(C)(C)c1cc(-c2nc(CN3CCCC3)no2)cc(C(C)(C)C)c1O`, the IC50 [1] is reported as “Inactive”.
In the case of `CC(C)(C)c1cc(-c2nc(NC=O)no2)cc(C(C)(C)C)c1O`, the inhibition in vivo at 10 mg/kg (Rattus norvegicus [2]) is reported as 51.5%, the ID40 (Rattus norvegicus [8]) is reported as “inactive” and the IC50 [1] is reported as “Inactive”. It also gave an inhibition in vivo at 30 mg/kg (Rattus norvegicus [6]) of 54.3%.
`CCOC(=O)c1nc(-c2cc(C(C)(C)C)c(O)c(C(C)(C)C)c2)ns1` showed an inhibition [9] of 91%.
For `CC(C)(C)c1cc(-c2nc(N)no2)cc(C(C)(C)C)c1O`, the inhibition in vivo at 10 mg/kg (Rattus norvegicus [2]) was 43.6%, the ID40 (Rattus norvegicus [8]) was “inactive” and the Ratio (Rattus norvegicus [4]) was 1.9. For the same molecule, the inhibition in vivo at 30 mg/kg (Rattus norvegicus [6]) was 32.9%, the IC50 (Cyclooxygenase) was 1.9 µM and the IC50 [7] was 3.6 µM.
With `CCO/C=N/c1noc(-c2cc(C(C)(C)C)c(O)c(C(C)(C)C)c2)n1` the Ratio (Rattus norvegicus [10]) was 0.21, the inhibition in vivo at 10 mg/kg (Rattus norvegicus [11]) was 21% and the IC50 [12] was 1.5 µM. For the same molecule, the inhibition in vivo at 30 mg/kg (Rattus norvegicus [13]) was 37.3% and the IC50 (Cyclooxygenase) was 7.2 µM.
For `CN(C)Cc1noc(-c2cc(C(C)(C)C)c(O)c(C(C)(C)C)c2)n1.Cl`, the inhibition in vivo at 10 mg/kg (Rattus norvegicus [2]) was 34.6%, the ID40 (Rattus norvegicus [8]) was “inactive” and the Ratio (Rattus norvegicus [4]) was 15. For the same molecule, the inhibition in vivo at 30 mg/kg (Rattus norvegicus [6]) was 50.3%, the IC50 (Cyclooxygenase) was 0.45 µM and the IC50 [7] was 6.8 µM.
Work on `CC(C)(C)c1cc(-c2noc(N)n2)cc(C(C)(C)C)c1O` yielded an inhibition in vivo at 10 mg/kg (Rattus norvegicus [2]) of 36%, a Ratio (Rattus norvegicus [4]) of 0.83 and an inhibition in vivo at 30 mg/kg (Rattus norvegicus [6]) of 39%. For the same molecule, the IC50 (Cyclooxygenase) was 3 µM and the IC50 [7] was 2.5 µM.
In the case of `Cc1noc(-c2cc(C(C)(C)C)c(O)c(C(C)(C)C)c2)n1`, the Ratio (Rattus norvegicus [4]) is reported as 7.2, the inhibition (Rattus norvegicus [14]) is reported as “inactive” and the IC50 (Cyclooxygenase) is reported as 0.46 µM. The IC50 [7] was 3.3 µM.
`CC(C)(C)c1cc(-c2nsc(N)n2)cc(C(C)(C)C)c1O` gave a Ratio (Rattus norvegicus [4]) of 0.15, an IC50 (Cyclooxygenase) of 2.2 µM and an IC50 [7] of 0.33 µM.
`CN(C)c1noc(-c2cc(C(C)(C)C)c(O)c(C(C)(C)C)c2)n1` was tested, and the inhibition [15] was 88% and the IC50 [1] was “Inactive”.
Work on `CN(C)C(=N)Nc1nc(-c2cc(C(C)(C)C)c(O)c(C(C)(C)C)c2)ns1` yielded an inhibition [9] of 72%.

Reference: ChEMBL document CHEMBL1125307, “Novel 1,2,4-oxadiazoles and 1,2,4-thiadiazoles as dual 5-lipoxygenase and cyclooxygenase inhibitors” (J Med Chem, 1992)
